Bioassay records deposited in PubChem BioAssay by several laboratories.
In the library only some 1.8% were active in any assay of this set; here they are far more common.
SUMO HTRF inh – SUMOylation inhibition. HTRF SUMOylation assay, SAE1/SAE2 + UBC9, in vitro. inhibition, % at 35 µM. AID 2006. P63279. actives 0.36% (n = 290,000); in the data active = inhibition above about 50%, passing the limit was not always enough
Target sequence (P63279 whole entry, looked up): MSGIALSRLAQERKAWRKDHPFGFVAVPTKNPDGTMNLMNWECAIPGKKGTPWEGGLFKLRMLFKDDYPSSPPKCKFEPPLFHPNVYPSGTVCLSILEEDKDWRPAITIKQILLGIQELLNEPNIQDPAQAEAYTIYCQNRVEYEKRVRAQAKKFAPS
SENP1 FRET inh – blocks the human SENP1 SUMO protease catalytic domain. recombinant SENP1 catalytic domain, CyPet-SUMO1-YPet FRET cleavage. inhibition, % at 10 µM. actives 0.21% (n = 360,000);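 active = inhibition at least 30% at 10 µM, raw YFP signal under a set limit, fluorescence ratio 0.5 to 1.5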;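 note: 0% = enzyme with DMSO and 100% = no enzyme wells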
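System: Recombinant human SENP1 catalytic domain, His6-tagged | Incubation: Enzyme reaction for 50 min at room temperature, dark | Medium: Tris pH 8 with BME, BSA, NP40 and catalase | Also added: 25 nM SUMO1 FRET substrate | Compound: 10 µM single point, 0.5% DMSO | Measured by: FRET fluorescence in CFP and YFP emission channels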
CSN inh – inhibitors of human CSN-mediated cullin deneddylation; Q92905; Purified CSN, SCF-Nedd8-OG deneddylation, fluorescence polarization; inhibition, % at 12.5 µM; actives 0.38% (n = 360,000);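 active = pattern-corrected inhibition above about 35%, with an unprinted fluorescence ratio check between 0.5 and 1.5, limit read from the data, passing the limit was not always enough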;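 note: 0% = enzyme with substrate and 100% = substrate without enzyme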
Target sequence (Q92905 whole entry, looked up, one chain of several): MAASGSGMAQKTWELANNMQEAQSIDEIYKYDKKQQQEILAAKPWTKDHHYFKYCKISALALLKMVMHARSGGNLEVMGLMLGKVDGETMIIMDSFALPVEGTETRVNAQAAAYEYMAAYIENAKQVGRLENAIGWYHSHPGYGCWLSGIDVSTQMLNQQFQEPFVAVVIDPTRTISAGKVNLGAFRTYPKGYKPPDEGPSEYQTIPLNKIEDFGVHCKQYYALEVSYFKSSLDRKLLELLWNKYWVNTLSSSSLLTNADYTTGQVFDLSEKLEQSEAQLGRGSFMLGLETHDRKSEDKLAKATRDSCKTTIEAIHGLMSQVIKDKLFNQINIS
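Assay system: Purified human Csn5 enzyme expressed in HEK293T cells | Amount: Enzyme 0.24 nM | Measured by: Fluorescence polarization readout | Medium: Tris/NaCl/DTT buffer, pH 7.5 | Compound dosing: One concentration, 12.5 µM, 0.25% DMSO | Times: 90 min incubation of compound, enzyme and substrate at room temperature | Control set: no-enzyme wells high, enzyme-with-substrate wells low | Read-out: % inhibition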
TPT1 inhibitor – blocks Candida albicans tRNA 2'-phosphotransferase | recombinant caTPT1, FP RNA substrate dephosphorylation | inhibition, % at 5 µM | actives 0.81% (n = 300,000) | AID 1962;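 active = inhibition above the mean of all tested compounds plus 3 SD, set per screening campaign, cut at about 24% in these data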;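 note: plate controls were DMSO alone for no effect and ferristatin control at 100 nM for full effect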
Rpn11 block – inhibitors of human proteasome Rpn11 | actives 0.59% (n = 360,000) | human 26S proteasome, Ub4-pepOG fluorescence polarization; 20S core pre-blocked with epoxomicin | calls only at 20 µM;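 active = inhibition at 20 µM, scaled to each plate's controls, above about 33%, limit read from the data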
HNF4A DNA FP – change in binding of human HNF4 alpha to DNA. HNF4a-FITC DNA binding, fluorescence polarization, 1 h. activity change, % at 10 µM. actives 0.3% (n = 360,000); in the data active = activity change above about 30%, passing the limit was not always enough
SENP1 inh conf – confirmation of human SENP1 SUMO protease inhibitors. shares compounds with SENP1 FRET inh. recombinant SENP1, CyPet-SUMO1-YPet FRET cleavage. inhibition, % at 10 µM. actives 34% (n = 520). AID 651678; in the data active = inhibition mostly above about 35%, no sharp cut-off; inactive = mostly below about 32%;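 note: 0% = enzyme with DMSO and 100% = no enzyme control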
SENP1 kin conf – SENP1 (human) inhibition, kinetic confirmation; actives 26% (n = 520); recombinant SENP1, CyPet-SUMO1-YPet FRET kinetic cleavage; shares compounds with SENP1 FRET inh; inhibition, % at 10 µM; in the data active = inhibition mostly above about 32%, no sharp cut-off; inactive = mostly below about 29%;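 note: 0% = DMSO with enzyme and 100% = no enzyme substrate only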
* hit, by the source's call; i = inactive; x = not tested or not shown.

SMILES	SUMO HTRF inh	SENP1 FRET inh	CSN inh	TPT1 inhibitor	Rpn11 block	HNF4A DNA FP	SENP1 inh conf	SENP1 kin conf
COC(=O)c1c(NC(=O)c2ccccc2)sc(C(=O)c2ccccc2)c1C	-29	43*	1	3	i	2	24*	34*
CCN(CC)C(=O)Cn1cc(C(=O)C(=O)N2CC=C(c3ccccc3)CC2)c2ccccc21	2	65*	0	-3	i	0	63*	65*
Nc1ccc(C2CCCc3nonc32)c2nonc12 (stereo not given)	3	35*	2	-2	i	-1	51*	28
CC1CCc2c(sc(NC(=O)C3c4ccccc4Oc4ccccc43)c2C(N)=O)C1 (stereo not given)	-31	-8	-14	-2	i	3	x	x
CCCOC(=O)C1=C(C)NC2=C(C(=O)CC(C)(C)C2)C1c1cccnc1 (stereo not given)	15	-154	5	-1	i	-1	x	x
CCN(CC)c1ccc(N=C2C=CC(=O)C=C2NC(C)=O)cc1	x	66*	3	x	i	-5	14	12
O=C(c1ccc2ncsc2c1)N1CCCC(C(F)(F)F)C1 (stereo not given)	x	-1	4	-1	i	-1	x	x
CCCCCNc1nc2sc3c(c2c(=O)n1-c1cccc(Cl)c1)CCN(C)C3	7	-40	19	13	x	25	x	x
CC(C)CC(C(=O)Nc1oc(-c2ccccc2)c(-c2ccccc2)c1C#N)N1C(=O)c2ccccc2C1=O (stereo not given)	-17	3	0	0	i	2	x	x
Cc1nc2ccc(NS(=O)(=O)c3ccc(F)cc3F)cc2s1	x	58*	8	x	i	22	37*	29
CC1=NN(c2ccccc2)C(=O)/C1=C/c1c(C)[nH]n(-c2ccc(C)cc2)c1=O	x	x	x	1	x	x	x	x
O=CNc1ccc2c(c1)Cc1cc([N+](=O)[O-])ccc1-2	x	48*	6	x	i	-2	27	20
O=C(Nc1cccc(-c2nc3ncccc3o2)c1)c1cc2ccccc2o1	-1	1	-1	-2	i	-9	x	x
Cc1ccc(S(=O)(=O)N(CC(=O)N2CCOCC2)CC(=O)N2CCOCC2)cc1	-6	0	2	-1	i	-3	x	x
CSc1nc(-c2ccc(Cl)cc2)c(C#N)c(=O)n1C	-1	1	-8	3	i	-2	x	x
Cc1ccc(NC(=O)Nn2cnnc2)cc1Cl	44	3	0	1	i	1	x	x
CC1CCN(C(C(=O)O)c2ccccc2)CC1 (stereo not given)	14	1	-6	-3	i	3	x	x
CCN1C(=S)SC(=O)C1=C1C=C(C)OC(C)=C1	13	-61	-18	4	x	-15	x	x
COc1ccc(N=Cc2c(OC)ccc3ccccc23)cc1	x	-1	1	1	i	0	x	x
COc1ccc(NC(=O)c2ccc(CN(c3cc(Cl)ccc3C)S(=O)(=O)c3ccccc3)cc2)cc1OC	4	1	-1	-2	i	0	x	x
COc1cc(O)c(C=Nc2ccccc2NS(=O)(=O)c2ccc(C)cc2)c(OC)c1	x	51*	11	x	i	10	74*	67*
CCOc1ccc(NC(=O)CN2C(=O)CCSc3ccc(S(=O)(=O)N4CCCC4)cc32)cc1	23	1	2	-1	i	0	x	x
Cc1cccc(C)c1NC(=O)C(C)n1c(-c2ccc(=O)[nH]c2)nc2ccccc21 (stereo not given)	x	40*	0	x	x	2	37	25
CCOC(=O)C(C)Sc1nnc(Cc2cc(=O)[nH]c(=O)[nH]2)n1-c1ccc(Cl)cc1 (stereo not given)	17	64*	-13	-5	i	-8	13	8
Cc1ccc(C(=O)c2c[nH]c3c(F)cc(F)cc3c2=O)cc1	18	-1	-3	-5	i	0	x	x
SMILES	SUMO HTRF inh	SENP1 FRET inh	CSN inh	TPT1 inhibitor	Rpn11 block	HNF4A DNA FP	SENP1 inh conf	SENP1 kin conf
C#CCOCCOCCOCCNc1nc(N2CCN(C(=O)[C@H](CCCCN)n3cc([C@@H](N)C(C)CC)nn3)CC2)nc(N2CCN(C(=O)[C@H](CCCCN)n3cc([C@@H](N)CO)nn3)CC2)n1 (stereo not given in full)	19	x	x	0	x	x	x	x
COc1ccc(/C=C/C(=O)c2cc(Br)ccc2O)cc1OC	13	-1	8	-4	i	-2	x	x
CC(C)CCN(C(=O)C1=COCCO1)c1c(N)n(Cc2ccccc2)c(=O)[nH]c1=O	x	34*	6	0	i	3	9	6
O=C1C=C(O)c2cccc3cccc1c23	-6	45*	-13	-22	i	-18	66*	42*
COc1ccc(O)c(/C=N/n2c(-c3ccco3)csc2=Nc2cccnc2)c1	16	42*	-6	-4	i	-2	29*	19
Cc1cc(NC(=O)CSc2nc3c(C)ccc(C)c3cc2C#N)no1	12	68*	-2	2	i	5	15	12
Cc1ccc(NC2=C(C(=O)c3ccccc3)N(C)S(=O)(=O)c3ccccc32)cc1	-26	33*	2	5	i	4	35*	18
Cc1nc2[nH]onc2c2nccc(=O)c12	12	52*	5	-1	i	-2	50*	48*
COc1cccc(CNC(=O)Cc2ccc(-c3ccccc3)cc2)c1	17	55*	3	6	i	7	18	20
CN1C(=CC=C2C=C(I)C(=O)C(I)=C2)C(C)(C)c2ccccc21	6	10	26	x	x	209	x	x
Nc1cccc2c1C(=O)c1ccc(Cl)cc1C2=O	x	30*	11	x	i	19	33	16
CCC(=NN=C(CC)c1ccccc1O)c1ccccc1O	x	47*	-5	x	i	-3	130*	73*
CC(=O)NC1=NC(=O)/C(=C/N2CCCCC2)S1	-3	-3	1	2	i	6	x	x
Cc1cccn2c(=O)c3cc(C(=O)NCCN4CCOCC4)n(C)c3nc12	26	-37	5	-1	i	1	x	x
Nc1cc2c([N+](=O)[O-])cccc2o1	27	63*	5	16	i	11	31	17
COc1cc(C2C3CN(C)CC=C3C(C#N)=C(N)C2(C#N)C#N)ccc1OC(C)C (stereo not given)	9	-22	-9	4	i	-34	x	x
CN1/C(=C/C=C(C#N)C#N)C=Cc2ccccc21	11	97*	72	6	x	138	9	9
